This passage reports PC, IC50 and T1/2 results from ChEMBL document CHEMBL1124778, “Synthesis and biological evaluation of prodrugs of zidovudine” (J Med Chem, 1990).

In general, IC50 refers to the concentration needed to halve the response being measured. Low values mean inhibition by little substance, high ones a need for much substance.

Data set [1] is described as follows: Evaluated for Partition coefficient in n-octanol and phosphate buffer pH 7.4. The format is physicochemical. The settings on record: octanol/water. In outline:
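Ester solutions in n-octanol equilibrated with phosphate buffer (0.2 M, pH 7.4) at room temperature. Partition coefficient derived from the distribution between the two phases.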

Data set [2] has as its system Human immunodeficiency virus 1. Description: Evaluated in vitro for the concentration required to produce 50% inhibition of replication of HIV-1. The format is functional, organism-based.
A further data set relates to H9. Kind of data set: Evaluated in vitro for the concentration required to produce 50% inhibition of proliferation of H9 lymphocytes. The format is functional, cell-based. The settings on record: Homo sapiens. Summed up:
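H9 lymphoblastoid cells grown in RPMI 1640 with 15% FBS, penicillin/streptomycin and 2 mM L-glutamine at 37 °C under 5% CO2. Viability read by trypan blue dye exclusion. IC50 taken as the concentration giving 50% inhibition of proliferation.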

Data set [3] in a line: In vitro time required for 50% hydrolysis at 37 degree Celsius upon incubation in human plasma. The format is functional, cell-free. Summed up: (§1)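 Ester (10 mg/mL DMSO stock, diluted 1:100) incubated at 37 °C in human plasma or in rat hepatic microsomes (15.5 mg protein/mL solution). Samples taken over 0–4 h and quenched in ice-cold methanol. Remaining ester quantified by reverse-phase HPLC. t1/2 = time to 50% hydrolysis.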

A short description of data set [4]: In vitro time required for 50% hydrolysis at 37 degree Celsius upon incubation in rat hepatic microsomes. It counts as functional. The settings on record: Liver. In outline:
as §1

Turning to `Cc1cn([C@H]2C[C@H](N=[N+]=[N-])[C@@H](CO)O2)c(=O)[nH]c1=O` [ZIDOVUDINE], in data set [1], the PC was determined as 1.2. In addition, the results for the IC50 (in data set [2]; in the data set on H9) were 0.12 µM and 150 µM, respectively.
The compound `Cc1cn([C@H]2C[C@H](N=[N+]=[N-])[C@@H](COC(=O)C(N)CCCCN)O2)c(=O)[nH]c1=O.O=C(O)C(F)(F)F` (stereo partly drawn) registered a PC in data set [1] of 0.01. Also, the T1/2 turned out to be 30 min in data set [3] and 14 min in data set [4]. The compound further had an IC50 with H9 of 300 µM.
`Cc1cn(C2CC(N=[N+]=[N-])C(COC(=O)CCC(N)C(=O)O)O2)c(=O)[nH]c1=O` (stereo not drawn) gave a PC in data set [1] of 0.12. In addition, the T1/2 in data set [3] was 70 min; in data set [4] it was 30 min. The compound further registered an IC50 in the data set with H9 of 320 µM.
As to `Cc1cn([C@H]2C[C@H](N=[N+]=[N-])[C@@H](COC(=O)C3=CN(C)C=CC3)O2)c(=O)[nH]c1=O`, the PC in data set [1] was found to be 7.2. Further, the IC50 worked out at 0.05 µM in data set [2] and 336 µM with H9. Moreover, the figures for the T1/2 in data set [3] and in data set [4] were over 240 min and 110 min, respectively.
`Cc1cn([C@H]2C[C@H](N=[N+]=[N-])[C@@H](COC(=O)CN3CCOCC3)O2)c(=O)[nH]c1=O` registered a PC in data set [1] of 2.2. For the same compound, the T1/2 in data set [3] was 12 min; in data set [4] it was 28 min. The compound further gave a concentration for half-maximal inhibition (IC50) in the data set with H9 of 320 µM.
`CCC(C)C(N)C(=O)OC[C@H]1O[C@@H](n2cc(C)c(=O)[nH]c2=O)C[C@@H]1N=[N+]=[N-].O=C(O)C(F)(F)F` (stereo partly drawn) showed a PC in data set [1] of 10.3. Besides, the IC50 in data set [2] was found to be 0.1 µM; in the data set on H9, 250 µM. For the same compound, the T1/2 in data set [3] is over 240 min; in data set [4] it was 19 min.
In the same order, the values of `Cc1cn([C@H]2C[C@H](N=[N+]=[N-])[C@@H](COC(=O)C(N)Cc3ccccc3)O2)c(=O)[nH]c1=O.O=C(O)C(F)(F)F` (stereo partly drawn) are 3.3, 0.11 µM, 350 µM, 20 min and 30 min.
On to `Cc1cn([C@H]2C[C@H](N=[N+]=[N-])[C@@H](COC(=O)C(N)Cc3ccc(O)cc3)O2)c(=O)[nH]c1=O.O=C(O)C(F)(F)F` (stereo partly drawn), for which the PC in data set [1] came to 0.94. The 50% inhibitory concentration (IC50) in data set [2] was 0.11 µM; in the data set with H9, 300 µM. In addition, the T1/2 is 60 min in data set [3] and 5 min in data set [4].
In the same order, the values of `CC1=C(/C=C/C(C)=C/C=C/C(C)=C/C(=O)OC[C@H]2O[C@@H](n3cc(C)c(=O)[nH]c3=O)C[C@@H]2N=[N+]=[N-])C(C)(C)CCC1` are 17.9, 0.2 µM, 25 µM, 120 min and 60 min.
In turn, `Cc1cn([C@H]2C[C@H](N=[N+]=[N-])[C@@H](COC(=O)c3cccnc3)O2)c(=O)[nH]c1=O` came in with a PC in data set [1] of 1.6. In addition, the results for the T1/2 in data set [3] and in data set [4] were 10 min and 30 min, respectively.
